Source: paper PMC11839910 (Nature Communications, 2025)
In brackets after ≈: the same amount, converted by molar mass. Entries after “also recorded” stand apart in the source; their conditions may differ. One block for each molecule: values may come before it.

How the values were obtained:
[1] = tested on: albumin; conditions: cited from earlier work
[2] = Solubility limit in IV dose formulation; assay type: physicochemical
[3] = biological target: T1, SOD1^G93A (Homo sapiens, UniProt P00441, G94A); assay: In vivo target engagement
Outline: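 Hemizygous B6SJL-Tg(SOD1*G93A)1Gur/J mice (15–30 weeks, either sex) were dosed in PBS or water (<2% final DMSO): 10 mg/kg IV, 12.5 or 30 mg/kg SC, or 20 mg/kg SC with collection at 1 h. Blood and brain underwent chloroform–ethanol extraction, then intact-protein C4 LC-MS for %TE against a 37% METE. Doses were re-estimated as old dose × (METE/%TE). Duplicate.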

[4] = biological target: human serum albumin (HSA) (Homo sapiens, UniProt P02768); assay type: in vitro ADME; conditions: intact protein LC-MS
[5] = biological target: T1, SOD1^G93A; assay: Intact protein LC-MS of covalent drug candidates with purified SOD1^G93A; assay type: binding
[6] = biological target: T1, SOD1^G93A; assay type: binding; conditions: transgenic ALS^G93A mouse brain homogenate
[7] = tested on: SOD1^G93A mouse model; conditions: cited from earlier work

Chain of human serum albumin (HSA) (P02768 25-609): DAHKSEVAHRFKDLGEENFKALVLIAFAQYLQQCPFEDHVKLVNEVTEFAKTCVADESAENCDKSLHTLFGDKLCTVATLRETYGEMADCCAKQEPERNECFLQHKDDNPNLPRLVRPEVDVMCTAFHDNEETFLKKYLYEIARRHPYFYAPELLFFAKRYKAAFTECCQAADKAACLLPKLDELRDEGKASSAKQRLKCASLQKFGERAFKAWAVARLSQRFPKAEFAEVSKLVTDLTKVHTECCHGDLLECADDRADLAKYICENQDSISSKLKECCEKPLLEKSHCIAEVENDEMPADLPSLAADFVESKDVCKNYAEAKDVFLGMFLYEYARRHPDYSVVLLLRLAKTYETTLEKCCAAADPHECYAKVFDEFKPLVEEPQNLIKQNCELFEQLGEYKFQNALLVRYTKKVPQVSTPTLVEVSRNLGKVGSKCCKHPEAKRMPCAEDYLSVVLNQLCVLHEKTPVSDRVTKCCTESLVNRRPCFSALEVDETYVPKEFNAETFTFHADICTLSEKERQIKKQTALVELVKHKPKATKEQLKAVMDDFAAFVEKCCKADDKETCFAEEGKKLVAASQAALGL
T1 sequence (P00441 2-154 G94A limits assumed): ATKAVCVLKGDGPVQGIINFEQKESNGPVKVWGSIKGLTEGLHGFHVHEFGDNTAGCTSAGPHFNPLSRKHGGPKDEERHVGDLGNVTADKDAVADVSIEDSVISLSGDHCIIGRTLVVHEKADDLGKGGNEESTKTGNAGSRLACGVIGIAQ

SMILES: CCN(CC)C(=S)SSC(=S)N(CC)CC [disulfiram]
plasma protein binding via albumin [1]: high plasma protein binding
solubility [2]: 4000 µg/mL (≈ 13.5 mM)
METE reached in vivo (D5) ([3]; at a 20 mg/kg dose imposed by solubility limit): could not be reached
covalent binding to HSA [4]: showed drug-related mass shifts with HSA
proposed MoA confirmed by intact drug-protein mass (D1) [5]: shows the predicted molecular mass

SMILES: N.N.[Cl][Pt][Cl] [cisplatin]
proposed MoA confirmed by intact drug-protein mass (D1) [5]: shows the predicted molecular mass

SMILES: [O-][S+]1CCCCS1 (stereo not shown) [S-XL6, 1,2-dithiane-1-oxide]
in vivo target engagement, detection of drug-protein complex ([3]; brain, 1-hr post-dose via SC): successful detection of cross-linked dimer
in vitro target engagement in target tissue homogenate (predicted mass shift) [6]: show the predicted mass shifts
covalent binding to HSA [4]: negligible binding; also recorded: no detectable HSA binding
proposed MoA confirmed by intact drug-protein mass (D1) [5]: confirms the proposed MoA

SMILES: C=CC(=O)N1CCC[C@@H](n2nc(-c3ccc(Oc4ccccc4)cc3)c3c(N)ncnc32)C1 [ibrutinib]
covalent binding to HSA [4]: minimal binding; also recorded: limited, but detectable covalent binding

SMILES: O=c1c2ccccc2[se]n1-c1ccccc1 [ebselen]
survival [7]: improves survival
METE reached in vivo (D5) ([3]; at ~22% of LD50 (20 mg/kg SC, 1 h)): could not be reached
effect on SOD1 in vivo (modification of SOD1^G93A) ([3]; brain and blood of dosed SOD1^G93A mouse): promoting cysteinylation (in brain) and glutathionylation (in blood)
in vitro target engagement in target tissue homogenate (predicted mass shift) [6]: show the predicted mass shifts
covalent binding to HSA [4]: showed drug-related mass shifts with HSA
proposed MoA confirmed by intact drug-protein mass (D1) [5]: confirms its proposed MoA

covalent binding to HSA [4]: negligible binding
SMILES: C=CC(=O)N1CCN(c2nc(=O)n(-c3c(C)ccnc3C(C)C)c3nc(-c4c(O)cccc4F)c(F)cc23)[C@@H](C)C1 [sotorasib]

SMILES: CN(C)C/C=C/C(=O)Nc1cc2c(Nc3ccc(F)c(Cl)c3)ncnc2cc1O[C@H]1CCOC1 [afatinib]
covalent binding to HSA [4]: minimal binding; also recorded: limited, but detectable covalent binding
